According to ChEMBL document CHEMBL4004839, “Targeting Bacillosamine Biosynthesis in Bacterial Pathogens: Development of Inhibitors to a Bacterial Amino-Sugar Acetyltransferase from Campylobacter jejuni” (J Med Chem, 2017):
Active and inactive are the calls of the source. The rule behind the calls is not given here.

How the values were obtained:
[1] = target: T1, UDP-N-acetylbacillosamine N-acetyltransferase (Campylobacter jejuni subsp. jejuni serotype O:2 (strain ATCC 700819 /NCTC 11168), UniProt Q0P9D1); experiment: Inhibition of Campylobacter jejuni NCTC 11168 PglD acetyltransferase expressed in Escherichia coli BL-21(DE3) strain (Stratagene) assessed as release of CoASH preincubated for 30 mins followed by addition of 300 uM AcCoA and 500 uM UDP-4-aminosugar as substrate by Ellman's method
T1 sequence (Q0P9D1 whole entry): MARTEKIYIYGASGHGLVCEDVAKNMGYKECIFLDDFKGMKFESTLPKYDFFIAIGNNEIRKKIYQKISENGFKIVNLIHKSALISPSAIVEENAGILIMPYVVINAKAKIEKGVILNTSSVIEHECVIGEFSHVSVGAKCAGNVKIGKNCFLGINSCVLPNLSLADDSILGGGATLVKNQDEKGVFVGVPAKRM
In short: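 Continuous DTNB read-out of CoASH release. Inhibitor (DMSO stock) preincubated 30 min at RT with PglD in 50 mM HEPES pH 7.8, 1 mM MgCl2, 0.05 mg/mL BSA, 0.001% Triton X-100. […] Initial rates over 5 min at RT, A412. IC50 derived.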

[2] = target: T2, UDP-N-acetylbacillosamine N-acetyltransferase (Campylobacter jejuni subsp. jejuni serotype O:2 (strain ATCC 700819 /NCTC 11168)) (UniProt Q0P9D1); experiment: Binding affinity to Campylobacter jejuni NCTC 11168 PglD acetyltransferase expressed in Escherichia coli BL-21(DE3) strain (Stratagene) assessed as change in melting temperature at 100 uM by Sypro orange dye-based differential scanning fluorimetry
T2 sequence (whole entry): T1 sequence (Q0P9D1 whole entry)

[3] = target: T1, UDP-N-acetylbacillosamine N-acetyltransferase; experiment: Competitive inhibition of Campylobacter jejuni NCTC 11168 PglD acetyltransferase expressed in Escherichia coli BL-21(DE3) strain (Stratagene) assessed as release of CoASH preincubated for 30 mins followed by addition of UDP-4-aminosugar and 2 fold excess AcCoA as substrate by Ellman's method
In short: (§1)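 Same continuous DTNB-coupled PglD assay: 30 min RT inhibitor–enzyme preincubation, 3 nM PglD, HEPES pH 7.8 buffer, A412 initial rates over 5 min. IC50 determined while raising one substrate above standard (300 μM AcCoA, 500 μM UDP-4-amino-sugar): AcCoA raised 2- or 5-fold, or UDP-4-amino-sugar raised to higher levels.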

[4] = target: T2, UDP-N-acetylbacillosamine N-acetyltransferase (Campylobacter jejuni subsp. jejuni serotype O:2 (strain ATCC 700819 /NCTC 11168)); experiment: Competitive inhibition of Campylobacter jejuni NCTC 11168 PglD acetyltransferase expressed in Escherichia coli BL-21(DE3) strain (Stratagene) assessed as release of CoASH preincubated for 30 mins followed by addition of AcCoA and higher levels of UDP-4-aminosugar as substrate by Ellman's method; in short: as §1
[5] = target: T1, UDP-N-acetylbacillosamine N-acetyltransferase; experiment: Competitive inhibition of Campylobacter jejuni NCTC 11168 PglD acetyltransferase expressed in Escherichia coli BL-21(DE3) strain (Stratagene) assessed as release of CoASH preincubated for 30 mins followed by addition of UDP-4-aminosugar and 5 fold excess AcCoA as substrate by Ellman's method; in short: as §1
[6] = target: T1, UDP-N-acetylbacillosamine N-acetyltransferase; experiment: Inhibition of Campylobacter jejuni NCTC 11168 PglD acetyltransferase expressed in Escherichia coli BL-21(DE3) strain (Stratagene) assessed as release of CoASH preincubated for 45 mins followed by addition of AcCoA and UDP-4-aminosugar measured after 30 mins by fragment-based high-throughput screening analysis
In short: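 End-point screen with compounds at 10 μM final. Started with 100 μM UDP-4-aminosugar, quenched at 30 min with 2 mM DTNB, 1 mM EDTA, 20% 1-propanol (final). Developed 5 min, read at 405 nm.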

[7] = target: T2, UDP-N-acetylbacillosamine N-acetyltransferase (Campylobacter jejuni subsp. jejuni serotype O:2 (strain ATCC 700819 /NCTC 11168)); experiment: Effect on quaternary structure of Campylobacter jejuni NCTC 11168 PglD acetyltransferase expressed in Escherichia coli BL-21(DE3) strain (Stratagene) assessed as hydrodynamic radius of apo PgID at 250 uM by dynamic light scattering method (reference value: 34 Angstrom)
In short: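 DLS on 25 μM PglD with or without 250 μM inhibitor in 50 mM HEPES 7.5, 100 mM NaCl, 3% DMSO final. Scattering measured at 90° with 685 nm laser. Radius and polydispersity index derived with a Rayleigh scattering model.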

[8] = target: T2, UDP-N-acetylbacillosamine N-acetyltransferase (Campylobacter jejuni subsp. jejuni serotype O:2 (strain ATCC 700819 /NCTC 11168)); experiment: Effect on quaternary structure of Campylobacter jejuni NCTC 11168 PglD acetyltransferase expressed in Escherichia coli BL-21(DE3) strain (Stratagene) assessed as polydispersity index of PgID at 250 uM by dynamic light scattering method (reference value: 31%)
In short: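 Recombinant C. jejuni PglD (His8-TEV construct, tag removed, Ni-NTA then size-exclusion purified) at 25 μM, with or without 250 μM inhibitor, in 50 mM HEPES 7.5, 100 mM NaCl, 3% DMSO final. Scattering measured at 90° with 685 nm laser; analysed with Rayleigh scattering model to give radius and polydispersity index.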

SMILES	IC50 [1]	ΔTm [2]	also measured
CNc1nc(CCc2cccc(NC(C)=O)c2)nc2sc(C(=O)O)c(C)c12	3.5 µM	–	–
COc1ccccc1CCNc1nc(CCc2ccccc2)nc2sc(C(=O)O)c(C)c12	0.48 µM	13.7 °C	–
COc1cc(CCNc2nc(CCc3ccccc3)nc3sc(C(=O)O)c(C)c23)cc(OC)c1	0.37 µM	–	IC50 [3]: 0.63 µM; inhibition [4]: Active; IC50 [5]: 1.4 µM
Cc1c(C(=O)O)sc2nc(CCc3ccccc3)nc(NCCc3cccnc3)c12	0.34 µM	12 °C	–
Cc1c(C(=O)O)sc2nc(C(C)C)[nH]c(=O)c12	–	–	IC50 [6]: 122 µM
Cc1c(C(=O)O)sc2nc(CCc3ccccc3)nc(NCCc3cccc(F)c3)c12	0.39 µM	–	–
COc1ccc(CCNc2nc(CCc3ccccc3)nc3sc(C(=O)O)c(C)c23)cc1	0.54 µM	–	–
CNc1nc(CCc2ccccc2)nc2sc(C(=O)O)c(C)c12	2.2 µM	7.4 °C	–
Cc1c(C(=O)O)sc2nc(CCc3ccccc3)nc(NCCc3ccccc3)c12	1.4 µM	13.2 °C	–
Cc1c(C(=O)O)sc2nc[nH]c(=O)c12	–	–	IC50 [6]: 860 µM
O=C(O)c1cc(-c2ccco2)[nH]n1	–	–	IC50 [6]: 8400 µM
CNc1nc(CCc2ccc3c(c2)OCO3)nc2sc(C(=O)O)c(C)c12	1.8 µM	7.4 °C	–
Cc1c(C(=O)O)sc2nc(/C=C/c3ccc4[nH]ccc4c3)[nH]c(=O)c12	–	–	IC50 [6]: 1 µM
CNc1nc(CCc2cccc(F)c2)nc2sc(C(=O)O)c(C)c12	2.3 µM	8.9 °C	–
Cc1cccc(CCNc2nc(CCc3ccccc3)nc3sc(C(=O)O)c(C)c23)c1	0.42 µM	–	–
CNc1nc(CCc2ccccc2NC(C)=O)nc2sc(C(=O)O)c(C)c12	9 µM	–	–
Cc1c(C(=O)O)sc2nc(CCc3ccccc3)nc(NCCN)c12	1.6 µM	3.6 °C	–
Cc1c(C(=O)O)sc2nc(CCc3ccccc3)nc(NCCc3ccc4c(c3)OCO4)c12	0.59 µM	11.5 °C	–
CNc1nc(CCc2cccc(C(F)(F)F)c2)nc2sc(C(=O)O)c(C)c12	4.6 µM	7.4 °C	–
CNc1nc(CCc2cccc(Cl)c2)nc2sc(C(=O)O)c(C)c12	2.1 µM	9.4 °C	–
Cc1c(C(=O)O)sc2nc(CCc3ccccc3)nc(NC3Cc4ccccc4C3)c12	1 µM	–	–

SMILES	IC50 [1]	ΔTm [2]	also measured
CO[C@H](CNc1nc(C[C@H](C)c2ccccc2)nc2sc(C(=O)O)c(C)c12)c1ccccc1	1.1 µM	10.4 °C	–
COc1cccc(CCNc2nc(CCc3ccccc3)nc3sc(C(=O)O)c(C)c23)c1	0.45 µM	–	–
CNc1nc(CCCc2ccccc2)nc2sc(C(=O)O)c(C)c12	4.4 µM	7.9 °C	–
CNc1nc(CCc2ccc(NC(C)=O)cc2)nc2sc(C(=O)O)c(C)c12	2.4 µM	–	–
Cc1c(C(=O)O)sc2nc(CCc3ccccc3)nc(NCCc3ccccc3F)c12	0.48 µM	13.2 °C	–
CO[C@@H](CNc1nc(C[C@H](C)c2ccccc2)nc2sc(C(=O)O)c(C)c12)c1ccccc1	2 µM	9.4 °C	–
Cc1c(C(=O)O)sc2nc(CCc3ccccc3)nc(NCc3ccccc3)c12	4.5 µM	–	–
CNc1nc(CCCCc2ccccc2)nc2sc(C(=O)O)c(C)c12	4.1 µM	7.4 °C	–
Cc1ccc(CCNc2nc(CCc3ccccc3)nc3sc(C(=O)O)c(C)c23)cc1	0.72 µM	–	–
CNc1nc(CCc2cccc(OC)c2)nc2cc(C(=O)O)sc12	1.4 µM	5.9 °C	–
CC(=O)Nc1ccc(CCc2nc(NCCN)c3c(C)c(C(=O)O)sc3n2)cc1	1.4 µM	5.3 °C	–
Cc1ccccc1CCNc1nc(CCc2ccccc2)nc2sc(C(=O)O)c(C)c12	0.25 µM	14.3 °C	–
Cc1c(C(=O)O)sc2nc(CCc3ccccc3)nc(NCCc3ccccn3)c12	0.42 µM	12.5 °C	–
CO[C@@H](CNc1nc(C[C@@H](C)c2ccccc2)nc2sc(C(=O)O)c(C)c12)c1ccccc1	0.87 µM	–	–
CO[C@H](CNc1nc(C[C@@H](C)c2ccccc2)nc2sc(C(=O)O)c(C)c12)c1ccccc1	0.42 µM	9.9 °C	–
Cc1c(C(=O)O)sc2nc(CCc3ccccc3)nc(NCCc3ccc(F)cc3)c12	0.42 µM	–	–
Cc1c(C(=O)O)sc2nc(CCc3ccccc3)nc(NCCc3ccncc3)c12	0.39 µM	12 °C	–
CO[C@H](CNc1nc(CCc2ccc(NC(C)=O)cc2)nc2sc(C(=O)O)c(C)c12)c1ccccc1	0.27 µM	12.5 °C	Activity [7]: 36 Angstrom; Activity [8]: 24%
CNc1nc(CCc2cccc(OC)c2)nc2sc(C(=O)O)c(C)c12	1.1 µM	8.4 °C	–
CNc1nc(CCc2ccccc2)nc2cc(C(=O)O)sc12	3.9 µM	4.8 °C	–
CC(=O)Nc1ccc(CCc2nc(NCCc3ccccn3)c3c(C)c(C(=O)O)sc3n2)cc1	0.28 µM	11.5 °C	–
